Columns and labels:
[1] = molecular target: GABA-A receptor; anion channel; experiment: Affinity benzodiazepine receptor as ability to displace [3H]flunitrazepam from binding to membrane preparations from rat cerebral cortex.; format: tissue-based
In short: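 Rat cerebral cortex homogenised in ice-cold 50 mM Tris-HCl pH 7.4, centrifuged twice at 20000g and resuspended; 0.4-0.5 mg protein incubated with 0.5 nM [3H]flunitrazepam for 60 min at 0 °C. Filtration, then scintillation counting. Nonspecific binding defined with 5 μM diazepam. pIC50 from means of 3 experiments run in duplicate.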

Translocator protein [2] = molecular target: T1, Translocator protein (Rattus norvegicus, UniProt P16257); experiment: Displacement of [3H]-PK 11195 from peripheral-type benzodiazepine receptor of rat ovary membranes; format: cell membranes, Female gonad, Membrane
T1 sequence (P16257 whole entry, looked up): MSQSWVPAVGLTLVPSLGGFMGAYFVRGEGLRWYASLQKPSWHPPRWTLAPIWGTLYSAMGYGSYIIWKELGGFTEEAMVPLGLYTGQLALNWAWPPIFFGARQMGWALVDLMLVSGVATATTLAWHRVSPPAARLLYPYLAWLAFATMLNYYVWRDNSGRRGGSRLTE

[3] = molecular target: T2, GABA-A receptor; alpha-1/beta-2/gamma-2 (Homo sapiens) (UniProt P14867+P47870+P18507); experiment: Modulatory activity against human GABA-A receptor alpha-1-beta-2-gamma-2 subunits expressed in Xenopus laevis Oocytes at 100 uM; format: cell-based
In short: (§1)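 Xenopus stage V–VI oocytes, defolliculated with collagenase, nuclear-injected with α1, β2, γ2 cDNAs and cultured at 19 °C. Two-electrode voltage clamp at -70 mV began about 24 h later, under MBS perfusion at room temperature. Drug applied for 20 s; value is percent change of the current evoked by GABA EC20 (2-10 μM). Means from 6–14 oocytes ± SEM.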

[4] = molecular target: T2, GABA-A receptor; alpha-1/beta-2/gamma-2 (Homo sapiens); experiment: Modulatory activity against human GABA-A receptor alpha-1-beta-2-gamma-2 subunits expressed in Xenopus laevis Oocytes at 10 uM; format: cell-based; in short: as §1
Translocator protein [5] = molecular target: T1, Translocator protein; experiment: Displacement of [3H]-PK 11195 from peripheral-type benzodiazepine receptor of rat cerebral cortex membranes; format: cell membranes, Membrane
[6] = molecular target: T2, GABA-A receptor; alpha-1/beta-2/gamma-2 (Homo sapiens); experiment: Modulatory activity against human GABA-A receptor alpha-1-beta-2-gamma-2 subunits expressed in Xenopus laevis Oocytes at 50 uM; format: cell-based; in short: as §1

Compound | pIC50 [1] | IC50 (Translocator protein [2]) [nM] | Activity [3] | Activity [4] | IC50 (Translocator protein [5]) [nM] | Activity [6]
CCCCN(CCCC)C(=O)Cc1c(-c2ccccc2)nc2ccccn12 | 6.3 | 22.9 | < 58.2 | 17.4 | 17 | < 44.6
CCN(CC)C(=O)Cc1c(-c2ccccc2)nc2ccccn12 | 5.68 | 525 | – | – | 437 | –
CCCN(CCC)C(=O)Cc1c(-c2ccccc2)nc2c(C)cc(Br)cn12 | 4.27 | 2.63 | – | – | 1.62 | –
CCCN(CCC)C(=O)Cc1c(-c2ccccc2)nc2c([N+](=O)[O-])cccn12 | 4.8 | 120 | – | – | 85.1 | –
CCCN(CCC)C(=O)Cc1c(-c2ccc(Cl)cc2)nc2c(Cl)cc(C(F)(F)F)cn12 | 5 | 2.82 | – | – | 1.82 | –
CCCN(CCC)C(=O)Cc1c(-c2ccc(Cl)cc2)nc2c(OC)cccn12 | 4.19 | 20.9 | – | – | 16.6 | –
CCCN(CCC)C(=O)Cc1c(-c2ccccc2)nc2c(C)cccn12 | 4.85 | 41.7 | – | – | 20 | –
CCC(C)N(C)C(=O)c1cc2ccccc2c(-c2ccccc2Cl)n1 (configuration not stated) [PK-11195] | 4.67 | – | 91 | -16 | – | 4.3
CCCN(CCC)C(=O)Cc1c(-c2ccc(Cl)cc2)nc2ccccn12 | 7.19 | 33.1 | – | – | 10 | –
CCCN(CCC)C(=O)Cc1c(-c2ccccc2)nc2c(Cl)cc(Cl)cn12 | 2.4 | 4.27 | – | – | 3.02 | –
CCCN(CCC)C(=O)Cc1c(-c2ccccc2)nc2c(Cl)cccn12 | 4.59 | 15.8 | – | – | 22.9 | –
CCCN(CCC)C(=O)Cc1c(-c2ccccc2)nc2c(N)cccn12 | 5.27 | 5.75 | – | – | 4.27 | –
CCCN(CCC)C(=O)Cc1c(-c2ccccc2)nc2ccc(C(=O)OC)cn12 | 4.92 | 26.9 | 11.6 | 17.1 | 16.6 | 11.4
CCCN(CCC)C(=O)Cc1c(-c2ccccc2)nc2ccccn12 | 6.28 | 95.5 | – | – | 100 | –
CCCN(CCC)C(=O)Cc1c(-c2ccc(Cl)cc2)nc2c(NC)cccn12 | 4 | 7.94 | – | – | 3.72 | –
CCCN(CCC)C(=O)Cc1c(-c2ccc(Cl)cc2)nc2c(N)cccn12 | 5.07 | 4.57 | – | – | 6.31 | –

Compound | pIC50 [1] | IC50 (Translocator protein [2]) [nM] | Activity [3] | Activity [4] | IC50 (Translocator protein [5]) [nM] | Activity [6]
CCCCCCN(CCCCCC)C(=O)Cc1c(-c2ccccc2)nc2ccccn12 | 3.93 | 13.2 | – | – | 19.1 | –
CCCN(CCC)C(=O)Cc1c(-c2ccccc2)nc2c(OC)cccn12 | 5.27 | 49 | – | – | 46.8 | –
CCCN(CCC)C(=O)Cc1c(-c2ccccc2)nc2ccc(C(N)=O)cn12 | 5.58 | 302 | – | – | 457 | –
CCCN(CCC)C(=O)Cc1c(-c2ccccc2)nc2ccc([N+](=O)[O-])cn12 | 5.47 | 7.76 | – | – | 7.59 | –
CCCNC(=O)Cc1c(-c2ccccc2)nc2ccccn12 | 6.09 | 2000 | – | – | 2000 | –
CCCNC(=O)Cc1c(-c2ccc(Cl)cc2)nc2ccccn12 | 6.93 | 1620 | – | – | 589 | –
CCCN(CCC)C(=O)Cc1c(-c2ccc(Cl)cc2)nc2c(NC(C)=O)cccn12 | 4.09 | 33.1 | – | – | 10 | –
CCCN(CCC)C(=O)Cc1c(-c2ccc(Cl)cc2)nc2c(Cl)cccn12 | 2.4 | 7.41 | -15.2 | 4.5 | 4.27 | -6.1
CCCN(CCC)C(=O)Cc1c(-c2ccc(Cl)cc2)nc2c(Br)cc(Br)cn12 | 5 | 1.58 | – | – | 0.794 | –
CCCN(CCC)C(=O)Cc1c(-c2ccccc2)nc2c(NC(C)=O)cccn12 | 4.96 | 447 | – | – | 257 | –
CCCN(CCC)C(=O)Cc1c(-c2ccc(Cl)cc2)nc2c(C)cccn12 | 2.4 | 2.82 | < -44.3 | -9.6 | 1.41 | < -38.7
CCCCNC(=O)Cc1c(-c2ccccc2)nc2c(Cl)cc(Cl)cn12 | 4 | 389 | – | – | 295 | –
CCCN(CCC)C(=O)Cc1c(-c2ccc(Cl)cc2)nc2c([N+](=O)[O-])cccn12 | 5 | 8.71 | – | – | 5.75 | –
CCCCCCN(CCCCCC)C(=O)Cc1c(-c2ccc(Cl)cc2)nc2ccccn12 | 3.83 | 178 | – | – | 182 | –
CCCN(CCC)C(=O)Cc1c(-c2ccc(Cl)cc2)nc2c(Cl)cc(Cl)cn12 [ALPDEM] | 2.4 | 2.63 | – | – | 1 | –
CCCCN(CCCC)C(=O)Cc1c(-c2ccc(Cl)cc2)nc2ccccn12 | 7.04 | 10.5 | < 23.9 | < 23.2 | 5.89 | < 35

Reference: ChEMBL document CHEMBL1132659, “Novel 2-phenylimidazo[1,2-a]pyridine derivatives as potent and selective ligands for peripheral benzodiazepine receptors: synthesis, binding affinity, and in vivo studies” (J Med Chem, 1999)
